Our source for the Activity values is ChEMBL document CHEMBL1138119, “Extremely potent orally active benzo[g]quinoline analogue of the dopaminergic prodrug: 1-propyl-trans-2,3,4,4a,5,7,8,9,10,10a-decahydro-1H-benzo-[g]quinolin-6-one [corrected]” (2006).

The source made the active and inactive calls. The calls are words filed in the database; no cut-off is given here.

Assay [1] concerns Rattus norvegicus. In words: Effect on striatal dopamine release in rat at 1umol/kg, sc. Format: functional, organism-based. The method, boiled down:
(§1)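 Striatal microdialysis in freely moving rats, done by a previously described procedure. Doses were given sc or po. Dopamine levels are expressed relative to basal dopamine levels, as mean (SEM) from four rats.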

In assay [2] the target is D(1A) dopamine receptor (Rattus norvegicus) (UniProt P18901). The experiment in a line: Displacement of [3H]SCH-23390 from dopamine D1 receptor in rat corpus striatum membrane at 100nM. Format: cell membranes.
The target of assay [3] is D(2) dopamine receptor (Rattus norvegicus) (UniProt P61169). In words: Displacement of [3H]spiperone from dopamine D2 receptor in rat corpus striatum membrane at 100nM. In kind it is cell membranes. The method, boiled down: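 Inhibition of [3H]spiperone binding (0.50 nM; Kd 0.20 nM) to dopamine receptors in rat corpus striatum membranes, in vitro. Displacement was measured at a single fixed test concentration.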

The target of assay [4] is D(3) dopamine receptor (Homo sapiens) (UniProt P35462). The experiment in a line: Displacement of [3H]spiperone from human dopamine D3 receptor expressed in CHO cells at 50nM. Format: cell-based. The method, boiled down:
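CHO membranes with cloned human D3 (26 µg protein) in 25 mM Tris-HCl pH 7.4, 6.0 mM MgCl2, 1.0 mM EDTA. […] Incubated 60 min at 25 °C, filtered on PEI-treated GF/C, and counted by scintillation. Measured at a single test concentration.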

Assay [5] deals with T1, D(4) dopamine receptor (Homo sapiens) (UniProt P21917).
T1 sequence (whole entry): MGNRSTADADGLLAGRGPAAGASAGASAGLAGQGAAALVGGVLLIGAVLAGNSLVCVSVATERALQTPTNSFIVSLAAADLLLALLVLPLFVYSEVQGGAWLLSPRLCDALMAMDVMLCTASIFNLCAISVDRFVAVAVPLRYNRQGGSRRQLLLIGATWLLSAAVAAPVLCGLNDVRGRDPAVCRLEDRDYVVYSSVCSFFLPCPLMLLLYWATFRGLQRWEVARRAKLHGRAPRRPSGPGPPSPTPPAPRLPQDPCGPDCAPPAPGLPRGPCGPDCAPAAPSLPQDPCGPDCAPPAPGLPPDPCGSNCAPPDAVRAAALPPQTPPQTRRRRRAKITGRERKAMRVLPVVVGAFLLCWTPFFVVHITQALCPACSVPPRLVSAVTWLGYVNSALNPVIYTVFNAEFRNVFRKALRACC
The experiment in a line: Displacement of [3H]nemonapride from human dopamine D4 receptor at 50nM. The method, boiled down:
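Inhibition of [3H]nemonapride binding (0.50 nM; Kd 0.20 nM) to cloned human D4 receptors, in vitro. Displacement was measured at a single fixed test concentration.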

In assay [6] the test system is Rattus norvegicus. The experiment in a line: Decrease in striatal dopamine levels in rat at 3 nmol/kg, sc. Format: functional. Details: scale not given: the % may be the effect or the level left. The method in brief: as §1
In assay [7] the test system is Rattus norvegicus. The experiment in a line: Decrease in striatal dopamine levels in rat at 10 nmol/kg, po. In kind it is functional. Details: scale not given: the % may be the effect or the level left. The method in brief:
as §1

The test system of assay [8] is Rattus norvegicus. In words: Decrease in striatal dopamine levels in rat at 10 nmol/kg, sc. More on the design: scale not given: the % may be the effect or the level left. In kind it is functional. The method, boiled down:
as §1

The test system of assay [9] is Rattus norvegicus. The experiment in a line: Decrease in striatal dopamine levels in rat at 1 nmol/kg, sc. Format: functional. Details: scale not given: the % may be the effect or the level left. The method in brief: as §1
Assay [10] deals with Rattus norvegicus. In words: Decrease in striatal dopamine levels in rat at 3 nmol/kg, po. More on the design: scale not given: the % may be the effect or the level left. Format: functional. The method, boiled down: as §1

Sequence of D(2) dopamine receptor (Rattus norvegicus) (P61169 whole entry): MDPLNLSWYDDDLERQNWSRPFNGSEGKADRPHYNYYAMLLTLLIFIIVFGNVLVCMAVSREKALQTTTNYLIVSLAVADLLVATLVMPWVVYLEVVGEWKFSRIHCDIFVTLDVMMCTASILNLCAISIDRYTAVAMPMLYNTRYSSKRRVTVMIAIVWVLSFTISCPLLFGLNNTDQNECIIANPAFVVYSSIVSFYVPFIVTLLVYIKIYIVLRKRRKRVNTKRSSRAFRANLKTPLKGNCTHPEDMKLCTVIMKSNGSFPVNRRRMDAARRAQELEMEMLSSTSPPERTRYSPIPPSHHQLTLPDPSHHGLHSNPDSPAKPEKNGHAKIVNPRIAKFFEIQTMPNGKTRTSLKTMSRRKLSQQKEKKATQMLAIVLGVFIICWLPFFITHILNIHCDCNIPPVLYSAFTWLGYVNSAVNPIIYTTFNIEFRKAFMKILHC
Sequence of D(1A) dopamine receptor (Rattus norvegicus) (P18901 whole entry): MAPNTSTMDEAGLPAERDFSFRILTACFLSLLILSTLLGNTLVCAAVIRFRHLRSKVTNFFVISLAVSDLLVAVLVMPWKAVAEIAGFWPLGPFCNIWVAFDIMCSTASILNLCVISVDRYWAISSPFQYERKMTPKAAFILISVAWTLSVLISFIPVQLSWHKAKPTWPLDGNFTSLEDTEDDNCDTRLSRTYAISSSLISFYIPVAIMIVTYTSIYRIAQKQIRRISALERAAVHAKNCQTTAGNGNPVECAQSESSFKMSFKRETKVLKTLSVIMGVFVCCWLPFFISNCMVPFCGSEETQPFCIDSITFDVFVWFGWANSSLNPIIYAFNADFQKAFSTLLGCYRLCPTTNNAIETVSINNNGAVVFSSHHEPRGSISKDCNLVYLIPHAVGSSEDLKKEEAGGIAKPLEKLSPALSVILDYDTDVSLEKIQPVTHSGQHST
Sequence of D(3) dopamine receptor (Homo sapiens) (P35462 whole entry): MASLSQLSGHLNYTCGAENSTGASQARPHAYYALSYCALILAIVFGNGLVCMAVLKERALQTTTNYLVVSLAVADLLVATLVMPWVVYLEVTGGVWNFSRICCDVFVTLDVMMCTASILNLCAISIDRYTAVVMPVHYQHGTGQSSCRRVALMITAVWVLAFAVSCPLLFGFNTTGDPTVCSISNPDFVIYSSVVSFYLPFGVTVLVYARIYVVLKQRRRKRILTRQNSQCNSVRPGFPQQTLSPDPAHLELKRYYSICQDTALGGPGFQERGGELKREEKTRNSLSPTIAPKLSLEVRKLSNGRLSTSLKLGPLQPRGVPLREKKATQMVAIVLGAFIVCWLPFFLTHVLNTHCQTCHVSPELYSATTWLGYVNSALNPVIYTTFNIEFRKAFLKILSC

As for `CCCN1CCCC2CC3=C(CCCC3=O)CC21` (single isomer, unassigned; (+)), the outcome with Rattus norvegicus [1] was inactive. For the same molecule, the Activity in assay [2] is 7%; in [3], 3%; in [4], 28%; in assay [5] it was -19%.

`CCCN1CCCC2CC3=C(CCCC3=O)CC21` (single isomer, unassigned; (-)) [listing 1 of 2 here]: the Activity in the assay with Rattus norvegicus [6] came out at 20%; with Rattus norvegicus [7], 60%; with Rattus norvegicus [8], 20%; with Rattus norvegicus [9], 20%; in the assay with Rattus norvegicus [10] it was 45%.

For `CCCN1CCCC2CC3=C(CCCC3=O)CC21` (single isomer, unassigned; (-)) [listing 2 of 2 here], the Activity was -1% in assay [2], 15% in [3], 23% in assay [4] and -4% in assay [5].
